In ChEMBL document CHEMBL1123384, “Studies of the antitumor activity of (2-alkoxyalkyl)- and (2-alkoxyalkenyl)phosphocholines” (J Med Chem, 1986):
≈ marks a conversion by molar mass, not a printed value. One block for each compound: values may come before it. Calls of active or inactive are those of the source. No cut-off for these calls is given here.

Key:
C-6 colon (Mus musculus) = assay: Compound was evaluated for the antitumor activity against C-6 colon for ip administration and days 4,8,12; Number of toxic deaths over total number of mice per group (T/C), 1/10 at dose of 50 mg/kg
Mus musculus [1] = species: Mus musculus; assay: Compound was evaluated for the induction of cytotoxic macrophages at concentration of 0.1 ug/mL; format: functional
Outline: (§1)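 Peptone-elicited peritoneal macrophages were taken from C3Heb/FeJ mice (6–8 weeks) 3 days after ip peptone broth. About 4 × 10^5 cells per well were made adherent (90 min) and washed. Compound (3 mg/mL Me2SO stock, diluted in RPMI-1640 + 20% FCS) was added with 4 × 10^4 P815 mastocytoma cells, about 10:1 macrophage:target, at 37 °C, 5% CO2. After 48 h, nonadherent cells were counted by trypan blue. % cytotoxicity = (A−B)/A × 100, corrected for direct drug toxicity on targets. Mean of three experiments.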

[2] = Compound was evaluated for the antitumor activity against X5563 plasma cell myeloma for iv administration and days 4,8,12; Number of toxic deaths over total number of mice per group (T/C), 1/10 at dose of 50 mg/kg; format: functional; conditions: Mus musculus
6C3HED = assay: Compound was evaluated for the antitumor activity against 6C3HED lymphosarcoma for ip administration and daily x 8 schedule; Number of toxic deaths over total number of mice per group (T/C), 0/10 at dose of 35 mg/kg; format: functional; conditions: Mus musculus, route intraperitoneal
[3] = Compound was evaluated for the antitumor activity against X5563 plasma cell myeloma for po administration and daily x 10 schedule; Number of toxic deaths over total number of mice per group (T/C), 0/10 at dose of 50 mg/kg; format: functional; conditions: Mus musculus
AC755 = assay: Compound was evaluated for the antitumor activity against AC755 breast carcinoma for ip administration and daily x 10 schedule; Number of toxic deaths over total number of mice per group (T/C), 1/7 at dose of 25 mg/kg; format: functional; conditions: Mus musculus, route intraperitoneal
B16 = assay: Compound was evaluated for the antitumor activity against B-16 melanoma; Inactive; format: functional, cell-based; conditions: Mus musculus
X5563 [4] = assay: Compound was tested in vivo for inhibition of tumor growth of X5,563 myeloma at dose of 17 mg/kg; Number of toxic deaths over total number of mice per group (T/C), 0/10; format: functional; conditions: Mus musculus
CCRF-CEM = assay: In vitro inhibition of CCRF-CEM cell proliferation; format: functional, cell-based; conditions: Homo sapiens
Outline: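 Human leukaemia CCRF-CEM cells were grown in RPMI 1640 with 10% dialysed FBS, 16 mM HEPES and 8 mM MOPS, at 4.8 × 10^4 cells per well, in duplicate with several concentrations. Compounds came from a 4 mg/mL Me2SO (or ethanol) stock. After 72 h of continuous exposure (5% CO2), cells were counted on a Coulter counter. IC50 was read from dose–response curves against untreated controls.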

C3H = assay: Compound was evaluated for the antitumor activity against C3H mammary carcinoma for ip administration and daily x 10 schedule; Number of toxic deaths over total number of mice per group (T/C), 1/10 at dose of 25 mg/kg; format: functional; conditions: Mus musculus, route intraperitoneal
X5563 [5] = assay: Compound was tested in vivo for inhibition of tumor growth of X5,563 myeloma at dose of 35 mg/kg; Number of toxic deaths over total number of mice per group (T/C), 4/10; format: functional; conditions: Mus musculus
M-5 = assay: Compound was evaluated for the antitumor activity against M-5 ovarian carcinoma for ip administration and daily x 10; % day delay schedule.; format: functional, Mus musculus
Mus musculus [6] = species: Mus musculus; assay: Compound was evaluated for the induction of cytotoxic macrophages at concentration of 1 ug/mL; format: functional
Outline: as §1

P388 = assay: Compound was evaluated for the antitumor activity against P-388 leukemia; Inactive; format: functional, cell-based; conditions: Mus musculus
Outline: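 P-388 leukaemia: DBA/2 mice were inoculated ip with 1 × 10^6 cells. Compounds were suspended in 2.5% Emulphor in 0.9% saline and given as indicated. Mean life span of treated groups was compared with controls.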

[7] = Compound was evaluated for the antitumor activity against X5563 plasma cell myeloma for ip administration and days x10; Number of toxic deaths over total number of mice per group (T/C), 0/10 at dose of 25 mg/kg; format: functional; conditions: Mus musculus, route intraperitoneal
X5563 [8] = assay: Compound was tested in vivo for inhibition of tumor growth of X5,563 myeloma at dose of 25 mg/kg; Number of toxic deaths over total number of mice per group (T/C), 1/10; format: functional; conditions: Mus musculus
C6 = assay: Compound was evaluated for the antitumor activity against C-6 colon for ip administration and daily x 10; 5-day delay schedule; Number of toxic deaths over total number of mice per group (T/C), 1/10 at dose of 17 mg/kg; format: functional; conditions: Mus musculus, 120 h, route intraperitoneal
Mus musculus [9] = species: Mus musculus; assay: Compound was evaluated for the induction of cytotoxic macrophages at concentration of 0.01 ug/mL; format: functional
Outline: as §1

X5563 [10] = assay: Compound was tested in vivo for inhibition of tumor growth of X5,563 myeloma at dose of 25 mg/kg; Number of toxic deaths over total number of mice per group (T/C), 0/9; format: functional; conditions: Mus musculus
X5563 [11] = assay: Compound was tested in vivo for inhibition of tumor growth of X5,563 myeloma at dose of 35 mg/kg; Number of toxic deaths over total number of mice per group (T/C), 0/9; format: functional; conditions: Mus musculus
X5563 [12] = assay: Compound was tested in vivo for inhibition of tumor growth of X5,563 myeloma at dose of 25 mg/kg; Number of toxic deaths over total number of mice per group (T/C), 2/10; format: functional; conditions: Mus musculus
X5563 [13] = assay: Compound was tested in vivo for inhibition of tumor growth of X5,563 myeloma at dose of 50 mg/kg; Number of toxic deaths over total number of mice per group (T/C), 9/10; format: functional; conditions: Mus musculus
[14] = Compound was tested in vivo for inhibition of tumor growth of X5,563 myeloma at dose of 35 mg/kg; Number of toxic deaths over total number of mice per group (T/C), 3/10; format: functional; conditions: Mus musculus, X5563
X5563 [15] = assay: Compound was tested in vivo for inhibition of tumor growth of X5,563 myeloma at dose of 70 mg/kg; Number of toxic deaths over total number of mice per group (T/C), 2/10; format: functional; conditions: Mus musculus
X5563 [16] = assay: Compound was tested in vivo for inhibition of tumor growth of X5,563 myeloma at dose of 50 mg/kg; Number of toxic deaths over total number of mice per group (T/C), 1/10; format: functional; conditions: Mus musculus
X5563 [17] = assay: Compound was tested in vivo for inhibition of tumor growth of X5,563 myeloma at dose of 70 mg/kg; Number of toxic deaths over total number of mice per group (T/C), 9/10; format: functional; conditions: Mus musculus
X5563 [18] = assay: Compound was tested in vivo for inhibition of tumor growth of X5,563 myeloma at dose of 35 mg/kg; Number of toxic deaths over total number of mice per group (T/C), 2/9; format: functional; conditions: Mus musculus
X5563 [19] = assay: Compound was tested in vivo for inhibition of tumor growth of X5,563 myeloma at dose of 25 mg/kg; Number of toxic deaths over total number of mice per group (T/C), 0/10; format: functional; conditions: Mus musculus
X5563 [20] = assay: Compound was tested in vivo for inhibition of tumor growth of X5,563 myeloma at dose of 17 mg/kg; Number of toxic deaths over total number of mice per group (T/C), 1/10; format: functional; conditions: Mus musculus
X5563 [21] = assay: Compound was tested in vivo for inhibition of tumor growth of X5,563 myeloma at dose of 5 mg/kg; Number of toxic deaths over total number of mice per group (T/C), 4/10; format: functional; conditions: Mus musculus
X5563 [22] = assay: Compound was tested in vivo for inhibition of tumor growth of X5,563 myeloma at dose of 17 mg/kg; Number of toxic deaths over total number of mice per group (T/C), 3/10; format: functional; conditions: Mus musculus

Structure (SMILES): CCCCCCCCCCCCCCCCCCC(COP(=O)([O-])OCC[N+](C)(C)C)OCC (centres undefined)
inhibition in vivo at 50 mg/kg (C-6 colon (Mus musculus)): 31%
Macrophage cytotoxicity (Mus musculus [1]): 37%
inhibition in vivo at 50 mg/kg [2]: 43%
inhibition in vivo at 35 mg/kg (6C3HED): 85%
inhibition in vivo at 50 mg/kg [3]: 56%
inhibition in vivo at 25 mg/kg (AC755): 42%
inhibition (B16): inactive
inhibition in vivo at 17 mg/kg (X5563 [4]): 65%
IC50 (CCRF-CEM): 0.8 µg/mL (≈ 1.58 µM)
inhibition in vivo at 25 mg/kg (C3H): 37%
inhibition in vivo at 35 mg/kg (X5563 [5]): 95%
Inhibition (M-5): 22%
Macrophage cytotoxicity (Mus musculus [6]): 29%
inhibition (P388): inactive
inhibition in vivo at 25 mg/kg [7]: 77%
inhibition in vivo at 25 mg/kg (X5563 [8]): 80%
inhibition in vivo at 17 mg/kg (C6): 56%
Macrophage cytotoxicity (Mus musculus [9]): 1%

Structure (SMILES): CCCCCCC(COP(=O)([O-])OCC[N+](C)(C)C)OCC (centres undefined)
inhibition in vivo at 25 mg/kg (X5563 [10]): 16%
Macrophage cytotoxicity (Mus musculus [1]): 0%
inhibition in vivo at 17 mg/kg (X5563 [4]): 17%
IC50 (CCRF-CEM): > 200 µg/mL
Macrophage cytotoxicity (Mus musculus [6]): 0%
inhibition in vivo at 35 mg/kg (X5563 [11]): 17%
Macrophage cytotoxicity (Mus musculus [9]): 0%

Structure (SMILES): CCCCCCCCCCCCCCCCCC[C@H](COP(=O)([O-])OCC[N+](C)(C)C)OC(C)=O
inhibition in vivo at 25 mg/kg (X5563 [12]): 39%
Macrophage cytotoxicity (Mus musculus [1]): 0%
inhibition in vivo at 50 mg/kg (X5563 [13]): 100%
inhibition in vivo at 35 mg/kg [14]: 68%
inhibition in vivo at 17 mg/kg (X5563 [4]): 57%
IC50 (CCRF-CEM): 0.9 µg/mL (≈ 1.73 µM)
Macrophage cytotoxicity (Mus musculus [6]): 23%
Macrophage cytotoxicity (Mus musculus [9]): 0%

Structure (SMILES): CCCCC/C=C\C/C=C\CCCCCCCC(COP(=O)([O-])OCC[N+](C)(C)C)OCC (centres undefined)
IC50 (CCRF-CEM): 6 µg/mL (≈ 12.3 µM)
inhibition in vivo at 70 mg/kg (X5563 [15]): 31%

Structure (SMILES): CCCCCCCC/C=C\CCCCCCCC(COP(=O)([O-])OCC[N+](C)(C)C)OCC (centres undefined)
inhibition in vivo at 50 mg/kg (X5563 [16]): 47%
IC50 (CCRF-CEM): 1.6 µg/mL (≈ 3.25 µM)
inhibition in vivo at 70 mg/kg (X5563 [17]): 67%

Structure (SMILES): CCCCCCCCCCCCCCCCCCCCCCCC(COP(=O)([O-])OCC[N+](C)(C)C)OCC (centres undefined)
Macrophage cytotoxicity (Mus musculus [1]): 2%
Macrophage cytotoxicity (Mus musculus [6]): 0%
Macrophage cytotoxicity (Mus musculus [9]): 0%

Structure (SMILES): CCCCCCCCCCC(COP(=O)([O-])OCC[N+](C)(C)C)OCC (centres undefined)
Macrophage cytotoxicity (Mus musculus [1]): 2%
inhibition in vivo at 35 mg/kg (X5563 [18]): 45%
IC50 (CCRF-CEM): 55 µg/mL (≈ 139 µM)
inhibition in vivo at 25 mg/kg (X5563 [19]): 39%
inhibition in vivo at 17 mg/kg (X5563 [20]): 41%
Macrophage cytotoxicity (Mus musculus [6]): 32%
Macrophage cytotoxicity (Mus musculus [9]): 1%

Structure (SMILES): CCCCCCCCCCCCCCCCOC[C@H](COP(=O)([O-])OCC[N+](C)(C)C)OCC
Macrophage cytotoxicity (Mus musculus [1]): 5%
inhibition in vivo at 5 mg/kg (X5563 [21]): 18%
IC50 (CCRF-CEM): 2.9 µg/mL (≈ 5.69 µM)
Macrophage cytotoxicity (Mus musculus [6]): 31%
Macrophage cytotoxicity (Mus musculus [9]): 4%

IC50 (CCRF-CEM): 1.5 µg/mL (≈ 3.04 µM)
Structure (SMILES): CCCCCCCCCCCCCCCCCCC(COP(=O)([O-])OCC[N+](C)(C)C)OC (centres undefined)

IC50 (CCRF-CEM): > 20 µg/mL
Structure (SMILES): CCCCCCCCCCCCCCCCCC[C@@H](O)COP(=O)([O-])OCC[N+](C)(C)C

Structure (SMILES): CCCCCCCCCCCCCCC(COP(=O)([O-])OCC[N+](C)(C)C)OCC (centres undefined)
inhibition in vivo at 25 mg/kg (X5563 [12]): 17%
IC50 (CCRF-CEM): 5.4 µg/mL (≈ 12 µM)
inhibition in vivo at 35 mg/kg (X5563 [5]): 80%
inhibition in vivo at 17 mg/kg (X5563 [22]): 7%
